Experimental data: ChEMBL document CHEMBL1649293, “Susceptibilities of human cytomegalovirus clinical isolates and other herpesviruses to new acetylated, tetrahalogenated benzimidazole D-ribonucleosides” (Antimicrob Agents Chemother, 2009)
Activity calls are given as the source filed them. No cut-off for these calls is given here.

Key:
Human betaherpesvirus 5 [1] = experiment: Antiviral activity against ganciclovir-sensitive HCMV infected in HFF assessed as formation of viral capsid type B at 10 uM measured after 72 hrs postinfection by electron microscopy; assay type: functional
Outline: (§1)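 HFF (1 × 10^6) infected with GCV-sensitive or GCV-resistant clinical isolates at MOI 1, with or without 10 μM compound. Cells fixed 72 h p.i., embedded, thin-sectioned, and examined by transmission EM at 120 kV. Nuclear A, B and C capsids counted.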

Human betaherpesvirus 5 [2] = experiment: Antiviral activity against ganciclovir-resistant HCMV infected in HFF assessed as reduction in viral plaque formation after 8 days by microscopy; assay type: functional, organism-based; conditions: Human betaherpesvirus 5, 192 h
Outline: (§2)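 HFF (1 × 10^5/well) infected with GCV-sensitive or GCV-resistant clinical isolates at MOI 0.01. After 1 h, inoculum replaced by methyl cellulose overlay with DMEM, 3% FCS and compound dilutions in duplicate. Incubation 8 days at 37°C, then crystal violet staining and plaque counting by microscope. EC50 derived relative to untreated cells.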

Human alphaherpesvirus 3 = experiment: Antiviral activity against VZV OKA infected in HFF assessed as viral plaque formation at 5 uM after 8 days by microscopy relative to control; assay type: functional
Outline: (§3)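 Plaque reduction with compound at a single concentration of 5 μM. After infection, plaques were counted under a microscope, and inhibition was expressed relative to untreated infected cells.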

[3] = Cytotoxicity against rat Rat2 cells after 8 days by XTT assay; assay type: cell-based
Outline: (§4)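 XTT cell-proliferation read-out after 8 days of exposure at 37°C to varied drug concentrations. Absorbance was read at 492 nm against 650 nm reference, 4 h after adding XTT labeling mixture. CC50 was determined.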

Human betaherpesvirus 5 [4] = experiment: Antiviral activity against ganciclovir-resistant HCMV infected in HFF assessed as cleavage of viral DNA concatemer at 30 uM measured after 72 hrs postinfection by […]; assay type: functional, organism-based
Human betaherpesvirus 5 [5] = experiment: Antiviral activity against ganciclovir-sensitive HCMV infected in HFF assessed as formation of viral capsid type C at 10 uM measured after 72 hrs postinfection by electron microscopy; assay type: functional; outline: as §1
[6] = Selectivity index, ratio of CC50 for HFF to EC50 for ganciclovir-resistant HCMV infected in HFF
Outline: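 CC50 in HFF (5 × 10^4/well) after 8 days at 37°C with drug dilutions, read by XTT (4 h, A492 with 650 nm reference). EC50 from 8-day plaque reduction in HFF infected with GCV-resistant clinical isolate at MOI 0.01 under methyl cellulose, duplicates, crystal violet staining.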

Human alphaherpesvirus 1 = experiment: Antiviral activity against Herpes simplex virus 1 KOS infected in HFF assessed as viral plaque formation at 5 uM after 8 days by microscopy relative to control; assay type: functional; outline: as §3
[7] = Cytotoxicity against HFF after 8 days by XTT assay; assay type: cell-based; conditions: human, HFF cells
Outline: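 XTT proliferation assay: HFF seeded at 5 × 10^4/well were exposed to a range of drug concentrations for 8 days at 37°C. XTT labeling mixture was then added for 4 h, and absorbance was read at 492 nm (reference 650 nm). CC50 was derived.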

Human betaherpesvirus 5 [8] = experiment: Antiviral activity against ganciclovir-sensitive HCMV infected in HFF assessed as cleavage of viral DNA concatemer at 30 uM measured after 72 hrs postinfection by […]; assay type: functional, organism-based
Outline: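 HFF (1 × 10^6) infected with a GCV-sensitive clinical isolate at MOI 1 in the presence of 30 μM compound. DNA was harvested at 72 h p.i. and separated by PFGE in 1% low-melting agarose (15–110 s, 150 V, 27 h). Cleavage into unit-length genomes was judged after ethidium bromide staining.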

Human betaherpesvirus 5 [9] = experiment: Antiviral activity against ganciclovir-sensitive HCMV infected in HFF assessed as formation of viral capsid type A at 10 uM measured after 72 hrs postinfection by electron microscopy; assay type: functional; outline: as §1
Human betaherpesvirus 5 [10] = experiment: Antiviral activity against ganciclovir-resistant HCMV infected in HFF assessed as formation of viral capsid type C at 10 uM measured after 72 hrs postinfection by electron microscopy; assay type: functional; outline: as §1
Human betaherpesvirus 5 [11] = experiment: Antiviral activity against ganciclovir-resistant HCMV infected in HFF assessed as formation of viral capsid type A at 10 uM measured after 72 hrs postinfection by electron microscopy; assay type: functional; outline: as §1
[12] = Cytotoxicity against mouse NIH/3T3 cells after 8 days by XTT assay; assay type: cell-based, NIH3T3; outline: as §4
[13] = tested on: Murid betaherpesvirus 1 (mouse cytomegalovirus); experiment: Antiviral activity against MCMV Smith infected in NIH 3T3 assessed as viral plaque formation at 5 uM after 8 days by microscopy relative to control
Human betaherpesvirus 5 [14] = experiment: Antiviral activity against ganciclovir-sensitive HCMV infected in HFF assessed as reduction in viral plaque formation after 8 days by microscopy; assay type: functional, organism-based; conditions: Human betaherpesvirus 5, 192 h; outline: as §2
Human betaherpesvirus 5 [15] = experiment: Antiviral activity against ganciclovir-resistant HCMV infected in HFF assessed as formation of viral capsid type B at 10 uM measured after 72 hrs postinfection by electron microscopy; assay type: functional; outline: as §1
Human betaherpesvirus 5 [16] = experiment: Antiviral activity against HCMV AD169 infected in HFF assessed as viral plaque formation at 5 uM after 8 days by microscopy relative to control; assay type: functional; outline: as §3
[17] = Selectivity index, ratio of CC50 for HFF to EC50 for ganciclovir-sensitive HCMV infected in HFF
Human betaherpesvirus 5 [18] = experiment: Antiviral activity against ganciclovir-resistant HCMV infected in HFF assessed as cleavage of viral DNA concatemer at 10 uM measured after 72 hrs postinfection by […]; assay type: functional, organism-based
Human betaherpesvirus 5 [19] = experiment: Antiviral activity against ganciclovir-sensitive HCMV infected in HFF assessed as cleavage of viral DNA concatemer at 10 uM measured after 72 hrs postinfection by […]; assay type: functional, organism-based
Outline: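 HFF (1 × 10^6) infected with a GCV-sensitive clinical isolate at MOI 1 and treated with 10 μM compound. DNA was isolated 72 h p.i. and run by pulsed-field electrophoresis on 1% low-melting agarose (15–110 s pulses, 150 V, 27 h). Unit-length versus concatemeric DNA was viewed by ethidium bromide staining. Mock- and AD169-infected cells served as controls.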

Row | SMILES | Activity (Human betaherpesvirus 5 [1]) [%] | EC50 (Human betaherpesvirus 5 [2]) [µM] | Activity (Human alphaherpesvirus 3) [%] | CC50 at 192 h [3] [µM] | Activity (Human betaherpesvirus 5 [5]) [%] | Ratio CC50/EC50 [6] | Activity (Human alphaherpesvirus 1) [%] | CC50 at 192 h [7] [µM] | Activity (Human betaherpesvirus 5 [9]) [%] | Activity (Human betaherpesvirus 5 [10]) [%] | Activity (Human betaherpesvirus 5 [11]) [%] | CC50 at 192 h [12] [µM] | Activity [13] [%] | EC50 (Human betaherpesvirus 5 [14]) [µM] | Activity (Human betaherpesvirus 5 [15]) [%] | Activity (Human betaherpesvirus 5 [16]) [%] | Ratio CC50/EC50 [17] | other results
1 | CC(=O)OC[C@H]1O[C@@H](n2c(Br)nc3c(Cl)c(Cl)c(Cl)cc32)[C@H](OC(C)=O)[C@@H]1OC(C)=O | 60.5 | 0.5 | 26.1 | 14.5 | 28.8 | 55.8 | 76.6 | 27.9 | 10.7 | 24 | 15.3 | 15.1 | 70.8 | 0.33 | 60.7 | 0.42 | 121 | Activity (Human betaherpesvirus 5 [4]): Active; Activity (Human betaherpesvirus 5 [8]): Active
2 | OC[C@H]1O[C@@H](n2c(Br)nc3cc(Cl)c(Cl)cc32)[C@H](O)[C@@H]1O | 67.2 | 0.47 | 31.6 | 136 | 21.4 | 667 | 46.6 | 314 | 13.6 | 31.2 | 13.8 | 88.1 | 41.6 | 0.35 | 55 | 0.34 | 896 | –
3 | CC(=O)OC[C@H]1O[C@@H](n2c(Cl)nc3c(Cl)c(Cl)c(Cl)cc32)[C@H](OC(C)=O)[C@@H]1OC(C)=O | 76.4 | 0.15 | 31.1 | 19.2 | 13.3 | 445 | – | 66.7 | 10.5 | 29.9 | 8.6 | 39.6 | 68.3 | 0.34 | 61.5 | 0.25 | 202 | Activity (Human betaherpesvirus 5 [18]): Active; Activity (Human betaherpesvirus 5 [19]): Active
